From ChEMBL document CHEMBL3797154, “Design and Synthesis of 1-((1,5-Bis(4-chlorophenyl)-2-methyl-1H-pyrrol-3-yl)methyl)-4-methylpiperazine (BM212) and N-Adamantan-2-yl-N'-((E)-3,7-dimethylocta-2,6-dienyl)ethane-1,2-diamine (SQ109) Pyrrole Hybrid Derivatives: Discovery of Potent Antitubercular Agents Effective against …” (J Med Chem, 2016)
Converted amounts (≈) assume the structure as drawn. The source made the active and inactive calls. The rule behind the calls is not given here.

Key:
[1] = tested on: Mycolicibacterium aurum; test: Inhibition of multidrug resistance efflux pump in Mycobacterium aurum ATCC 23366 assessed as inhibition of ethidium bromide efflux by measuring relative fluorescence units for ethidium bromide accumulation at 1/4 times MIC incubated for 60 mins by fluorimetric assay
Summary of the method: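 Whole-cell efflux assay: early-log cells (OD600 ~0.8) adjusted to OD600 0.4, washed into PBS; 4-6x10^7 bacteria/mL with 0.4% glucose, 0.5 mg/L ethidium bromide substrate and compound at 1/4x MIC. Fluorescence ex 544/em 590 nm at 37 °C every minute for 60 min; accumulation scored 0-4 by relative fluorescence bands. Verapamil positive, PBS negative control.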

[2] = tested on: Mycolicibacterium smegmatis; test: Antimycobacterial activity against Mycobacterium smegmatis str. MC2 155 ATCC 700084 assessed as inhibition of mycobacterial growth incubated for 24 hrs by MABA method; type: functional; details: MC2 155 ATCC 700084, 24 h
[3] = tested on: Mycolicibacterium aurum; test: Antimycobacterial activity against Mycobacterium aurum ATCC 23366 assessed as inhibition of mycobacterial growth incubated for 4 days; type: functional
Summary of the method: (§1)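 HT-SPOTi agar dilution: two-fold serial dilutions of compound were mixed into Middlebrook 7H10 agar with 0.05% glycerol and 10% OADC, giving a final range of 500–0.5 µg/mL. Each well was spotted with 2x10^3 CFU of early-to-mid-log culture. Plates were incubated at 35 or 37 °C until spots appeared in control wells. Controls were DMSO-only and isoniazid. The MIC was read, in triplicate.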

[4] = tested on: Mycobacterium tuberculosis; test: Antimycobacterial activity against Mycobacterium tuberculosis mc'2-7000x assessed as inhibition of mycobacterial growth; type: functional
[5] = tested on: Mycobacterium tuberculosis; test: Antimycobacterial activity against Mycobacterium tuberculosis H37Rv ATTC 27294 assessed as inhibition of mycobacterial growth incubated for 7 days; type: functional; details: H37Rv ATTC 27294, 168 h
Summary of the method: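 MIC by HT-SPOTi on Middlebrook 7H10 agar with 0.05% (v/v) glycerol and 10% (v/v) OADC in 96-well format. Compounds dissolved at 50 mg/mL (stock), two-fold serial dilutions, final 500-0.5 µg/mL. Each well spotted with 2 µL early-to-midlog culture (2x10^3 CFU), incubated at 37 °C until distinct spots in control wells. DMSO-only and isoniazid controls; triplicate.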

[6] = Cytotoxic activity against human THP1 cells assessed as reduction in cell viability incubated for 48 hrs by […] based assay; parameters: species or system THP-1; details: THP1 cells
Summary of the method: (§2)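 RAW264.7 or THP-1 cells were grown in RPMI-1640 with 10% FBS and seeded at 10^5 cells/mL. Compound was two-fold serially diluted from a 50 mg/mL stock, with a solvent-control row. Plates were held 48 h at 37 °C in 5% CO2. Wells were washed twice with PBS, with centrifugation between washes for THP-1, then given fresh RPMI plus 0.01% […]. After overnight incubation, fluorescence was read at 560/590 nm and GIC50 derived.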

[7] = Cytotoxic activity against mouse RAW264.7 cells assessed as reduction in cell viability incubated for 48 hrs by […] based assay; summary of the method: as §2
[8] = Selectivity index, ratio of GIC50 for cytotoxicity against mouse RAW264.7 cells to MIC for Mycobacterium tuberculosis H37Rv ATTC 27294; type: toxicity, cell-based; details: read-out: Selectivity Index
Summary of the method: (§3)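 SI = GIC50 / H37Rv MIC (agar spot assay). GIC50 from cells in RPMI-1640 + 10% FBS, 37 °C, 5% CO2; 10^5 cells/mL added to two-fold compound dilutions from 50 mg/mL stock, solvent control row. 48 h exposure, washes (THP-1 centrifuged), fresh medium plus 0.01% […], overnight; fluorescence ex 560/em 590 nm.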

[9] = Selectivity index, ratio of GIC50 for cytotoxicity against human THP1 cells to MIC for Mycobacterium tuberculosis H37Rv ATTC 27294; type: toxicity, cell-based, THP-1; details: read-out: Selectivity Index; summary of the method: as §3
[10] = tested on: Mycolicibacterium aurum; test: Antimycobacterial activity against Mycobacterium aurum ATCC 23366 assessed as inhibition of mycobacterial growth at 500 ug/ml incubated for 4 days; type: functional, organism-based; summary of the method: as §1

Row | SMILES | Activity [1] [RFU] | MIC [2] [µg/mL] | MIC ([3]; ATCC 23366, 96 h) [µg/mL] | MIC [4] [µg/mL] | MIC [5] [µg/mL] | GI50 at 48 h [6] [µg/mL] | GI50 at 48 h [7] [µg/mL] | selectivity ratio [8] | selectivity ratio [9] | MIC [3] | growth inhibition (GI) [10]
1 | Cc1cc(CN2CCN(C3C4CC5CC(C4)CC3C5)CC2)c(C)n1-c1ccc(Cl)cc1 (stereo unspecified) | 1 | 8 (≈ 18.3 µM) | 7.8 (≈ 17.8 µM) | 3.3 (≈ 7.53 µM) | 7.8 (≈ 17.8 µM) | 32 (≈ 73 µM) | 5.7 (≈ 13 µM) | 0.7 | 4.1 |  | 
2 | Cc1c(CN2CCN(c3ccccc3)CC2)cc(-c2ccc(Cl)cc2)n1-c1ccc(Cl)cc1 | 2 | > 64 |  | 1 (≈ 2.1 µM) | 1.9 (≈ 3.99 µM) | 294 (≈ 617 µM) | 175 (≈ 367 µM) | 92 | 155 | inactive | 
3 | Cc1ccc(CNCc2cc(C)n(-c3ccc(Cl)cc3)c2C)cc1 | 2 | 8 (≈ 23.6 µM) | 1.9 (≈ 5.61 µM) | 2 (≈ 5.9 µM) | 1 (≈ 2.95 µM) | 6.1 (≈ 18 µM) | 0.1 (≈ 0.295 µM) | 0.1 | 6.1 |  | 
4 | Cc1cc(/C=N\OCc2ccccc2)c(C)n1-c1ccc(Cl)cc1 | 1 | > 64 |  | > 64 | > 125 | 500 (≈ 1480 µM) | 128 (≈ 378 µM) |  | < 4 | inactive | inactive
5 | Cc1cc(CNCc2ccc(F)cc2)c(C)n1-c1ccc(Cl)cc1 | 1 | 2 (≈ 5.83 µM) | 1.9 (≈ 5.54 µM) | 0.7 (≈ 2.04 µM) | > 125 | 8.4 (≈ 24.5 µM) | 26 (≈ 75.8 µM) |  |  |  | 
6 | Cc1c(CN2CCN(C)CC2)cc(-c2ccc(Cl)cc2)n1-c1ccc(Cl)cc1 | 2 | 25 (≈ 60.3 µM) | 16 (≈ 38.6 µM) | 8 (≈ 19.3 µM) | 1 (≈ 2.41 µM) | 3.23 (≈ 7.8 µM) | 19 (≈ 45.9 µM) | 19 | 3.23 |  | 
7 | Cc1cc(CNCc2ccccc2)c(C)n1-c1ccc(F)cc1 | 1 | 16 (≈ 51.9 µM) | 7.8 (≈ 25.3 µM) | 4 (≈ 13 µM) | 1 (≈ 3.24 µM) | 28 (≈ 90.8 µM) | 5.6 (≈ 18.2 µM) | 5.6 | 28 |  | 
8 | Cc1cc(CNCc2ccc(Cl)cc2)c(C)n1-c1ccc(Cl)cc1 | 2 | 4 (≈ 11.1 µM) | 1.9 (≈ 5.29 µM) | 2 (≈ 5.57 µM) | 16 (≈ 44.5 µM) | 18 (≈ 50.1 µM) | 0.1 (≈ 0.278 µM) | 0.006 | 1.1 |  | 
9 | Cc1cc(CN2CCN(c3ccccc3)CC2)c(C)n1-c1ccc(Cl)cc1 | 1 | 32 (≈ 84.2 µM) | 31 (≈ 81.6 µM) | 32 (≈ 84.2 µM) | 7.8 (≈ 20.5 µM) | 25 (≈ 65.8 µM) | 33 (≈ 86.9 µM) | 4.2 | 3.2 |  | 
10 | Cc1cc(CN2CCN(C3C4CC5CC(C4)CC3C5)CC2)c(C)n1-c1ccc(C(C)C)cc1 (stereo unspecified) | 3 | 21 (≈ 47.1 µM) | 500 (≈ 1120 µM) | 3.3 (≈ 7.4 µM) | 16 (≈ 35.9 µM) | 72 (≈ 162 µM) | 92 (≈ 206 µM) | 5.7 | 4.5 |  | 
11 | Cc1cc(CN2CCN(C34CC5CC(CC(C5)C3)C4)CC2)c(C)n1-c1ccc(Cl)cc1 | 4 | 8 (≈ 18.3 µM) | 16 (≈ 36.5 µM) | 8 (≈ 18.3 µM) | 16 (≈ 36.5 µM) | 16 (≈ 36.5 µM) | 0.1 (≈ 0.228 µM) | 0.006 | 1 |  | 
12 | Cc1c(CN2CCN(C3C4CC5CC(C4)CC3C5)CC2)cc(-c2ccc(Cl)cc2)n1-c1ccc(Cl)cc1 (stereo unspecified) | 0 | > 64 |  | > 64 | 62 (≈ 116 µM) | 500 (≈ 935 µM) | 95 (≈ 178 µM) | 1.5 | 8.1 | inactive | 
